Reference: ChEMBL document CHEMBL4229460, “Design and biological evaluation of novel hybrids of 1, 5-diarylpyrazole and Chrysin for selective COX-2 inhibition” (Bioorg Med Chem, 2018)

Tests used:
[1] = system: HeLa; assay: Induction of apoptosis in human HeLa cells assessed as early apoptotic cells at 10 uM after 24 hrs by Annexin-V-FITC/propidium iodide staining based flow cytometry (reference value: 2.98%); type: functional
How it was run: (§1)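 HeLa seeded at 2 × 10⁵ cells/well. Dose series was 0, 1.25, 2.5, 5 and 10 μM for 24 h; time course was 5 μM for 12, 24, 36 or 48 h. Trypsinized and washed in ice-cold PBS, then stained in binding buffer with Annexin V-FITC and PI for 10 min in the dark. Flow cytometry scored early (Annexin⁺/PI⁻) and late (Annexin⁺/PI⁺) apoptotic cells.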

[2] = system: HeLa; assay: Induction of apoptosis in human HeLa cells assessed as early apoptotic cells at 5 uM after 12 hrs by Annexin-V-FITC/propidium iodide staining based flow cytometry (reference value: 1.24%); type: functional; how it was run: as §1
[3] = system: HEK-293T; assay: Cytotoxicity against human 293T cells after 48 hrs by MTT assay; type: cell-based
[4] = system: MCF7; assay: Antiproliferative activity against human MCF7 cells after 48 hrs by MTT assay; type: functional, cell-based; conditions: MCF7, 48 h
[5] = system: HeLa; assay: Disruption of mitochondrial membrane potential in human HeLa cells assessed as intact mitochondrial membrane at 1.25 uM after 12 hrs by JC1 staining based flow cytometry (reference value: 99.2%); type: functional
[6] = molecular target: Prostaglandin G/H synthase 1 (Homo sapiens, UniProt P23219); assay: Inhibition of COX1 (unknown origin) using arachidonic acid as substrate pretreated for 10 mins followed by substrate addition and measured after 2 mins by ELISA; type: ADME
[7] = system: HeLa; assay: Cell cycle arrest in human HeLa cells assessed as accumulation at S phase at 1.25 uM after 24 hrs by propidium iodide staining based flow cytometry (reference value: 18.16%); type: functional
[8] = system: HeLa; assay: Disruption of mitochondrial membrane potential in human HeLa cells assessed as collapse of the mitochondrial membrane potential at 5 uM after 12 hrs by JC1 staining based flow cytometry (reference value: 0.768%); type: functional
[9] = system: HeLa; assay: Induction of apoptosis in human HeLa cells assessed as necrotic cells at 1.25 uM after 24 hrs by Annexin-V-FITC/propidium iodide staining based flow cytometry (reference value: 0.242%); type: functional; how it was run: as §1
[10] = system: HeLa; assay: Disruption of mitochondrial membrane potential in human HeLa cells assessed as collapse of the mitochondrial membrane potential at 1.25 uM after 12 hrs by JC1 staining based flow cytometry (reference value: 0.768%); type: functional
[11] = system: HeLa; assay: Cell cycle arrest in human HeLa cells assessed as accumulation at G2/M phase at 2.5 uM after 24 hrs by propidium iodide staining based flow cytometry (reference value: 21.45%); type: functional
[12] = system: HeLa; assay: Disruption of mitochondrial membrane potential in human HeLa cells assessed as collapse of the mitochondrial membrane potential at 10 uM after 12 hrs by JC1 staining based flow cytometry (reference value: 0.768%); type: functional
[13] = system: HeLa; assay: Induction of apoptosis in human HeLa cells assessed as early apoptotic cells at 5 uM after 48 hrs by Annexin-V-FITC/propidium iodide staining based flow cytometry (reference value: 1.24%); type: functional; how it was run: as §1
[14] = system: HeLa; assay: Cell cycle arrest in human HeLa cells assessed as accumulation at G2/M phase at 1.25 uM after 24 hrs by propidium iodide staining based flow cytometry (reference value: 21.45%); type: functional
[15] = system: HeLa; assay: Antiproliferative activity against human HeLa cells after 48 hrs by MTT assay; type: functional, cell-based
[16] = system: HeLa; assay: Disruption of mitochondrial membrane potential in human HeLa cells assessed as intact mitochondrial membrane at 5 uM after 12 hrs by JC1 staining based flow cytometry (reference value: 99.2%); type: functional
[17] = system: HeLa; assay: Induction of apoptosis in human HeLa cells assessed as early apoptotic cells at 5 uM after 36 hrs by Annexin-V-FITC/propidium iodide staining based flow cytometry (reference value: 1.24%); type: functional; how it was run: as §1
[18] = system: HeLa; assay: Disruption of mitochondrial membrane potential in human HeLa cells assessed as intact mitochondrial membrane at 10 uM after 12 hrs by JC1 staining based flow cytometry (reference value: 99.2%); type: functional
[19] = system: HeLa; assay: Induction of apoptosis in human HeLa cells assessed as live cells at 1.25 uM after 24 hrs by Annexin-V-FITC/propidium iodide staining based flow cytometry (reference value: 94.6%); type: functional; how it was run: as §1
[20] = system: HeLa; assay: Cell cycle arrest in human HeLa cells assessed as accumulation at G1 phase at 10 uM after 24 hrs by propidium iodide staining based flow cytometry (reference value: 55.51%); type: functional
[21] = system: HeLa; assay: Induction of apoptosis in human HeLa cells assessed as necrotic cells at 2.5 uM after 24 hrs by Annexin-V-FITC/propidium iodide staining based flow cytometry (reference value: 0.242%); type: functional; how it was run: as §1
[22] = system: HeLa; assay: Induction of apoptosis in human HeLa cells assessed as late apoptotic cells at 1.25 uM after 24 hrs by Annexin-V-FITC/propidium iodide staining based flow cytometry (reference value: 1.72%); type: functional; how it was run: as §1
[23] = system: HeLa; assay: Induction of apoptosis in human HeLa cells assessed as live cells at 5 uM after 48 hrs by Annexin-V-FITC/propidium iodide staining based flow cytometry (reference value: 95.1%); type: functional; how it was run: as §1
[24] = system: A549; assay: Antiproliferative activity against human A549 cells after 48 hrs by MTT assay; type: functional, cell-based; conditions: A549, 48 h
How it was run: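 Cells kept in DMEM with 10% FBS, penicillin/streptomycin, 37 °C, 5% CO₂. Seeded at 5 × 10⁴ cells/well and allowed to adhere 12 h. Exposed to 0, 0.1, 1, 10 and 100 μM (final) for 48 h. Viability read by MTT reduction at OD 570 nm with 630 nm reference. IC50 reported as mean ± SD of three independent experiments.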

[25] = organism: Homo sapiens; assay: Selectivity index, ratio of IC50 for COX1 (unknown origin) to ratio of IC50 for COX2 (unknown origin)
How it was run: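 Enzyme ELISA kit: COX-1 or COX-2 preincubated with compound at 0, 1, 10 or 100 μM for 10 min at 37 °C in 0.1 M Tris-HCl pH 8.0, 5 mM EDTA, 2 mM phenol, 1 μM heme. Started with 100 μM arachidonic acid for 2 min at 37 °C, stopped with 1 M HCl. PGH₂ reduced by stannous chloride; PGF2α read by enzyme immunoassay at 450 nm. Index taken as the ratio of the COX IC50 values.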

[26] = system: HeLa; assay: Induction of apoptosis in human HeLa cells assessed as late apoptotic cells at 2.5 uM after 24 hrs by Annexin-V-FITC/propidium iodide staining based flow cytometry (reference value: 1.72%); type: functional; how it was run: as §1
[27] = system: HeLa; assay: Cell cycle arrest in human HeLa cells assessed as accumulation at S phase at 2.5 uM after 24 hrs by propidium iodide staining based flow cytometry (reference value: 18.16%); type: functional
[28] = system: HeLa; assay: Disruption of mitochondrial membrane potential in human HeLa cells assessed as intact mitochondrial membrane at 2.5 uM after 12 hrs by JC1 staining based flow cytometry (reference value: 99.2%); type: functional
[29] = system: HeLa; assay: Induction of apoptosis in human HeLa cells assessed as early apoptotic cells at 1.25 uM after 24 hrs by Annexin-V-FITC/propidium iodide staining based flow cytometry (reference value: 2.98%); type: functional; how it was run: as §1
[30] = system: HeLa; assay: Induction of apoptosis in human HeLa cells assessed as late apoptotic cells at 5 uM after 12 hrs by Annexin-V-FITC/propidium iodide staining based flow cytometry (reference value: 2.57%); type: functional; how it was run: as §1

Prostaglandin G/H synthase 1, sequence (P23219 whole entry): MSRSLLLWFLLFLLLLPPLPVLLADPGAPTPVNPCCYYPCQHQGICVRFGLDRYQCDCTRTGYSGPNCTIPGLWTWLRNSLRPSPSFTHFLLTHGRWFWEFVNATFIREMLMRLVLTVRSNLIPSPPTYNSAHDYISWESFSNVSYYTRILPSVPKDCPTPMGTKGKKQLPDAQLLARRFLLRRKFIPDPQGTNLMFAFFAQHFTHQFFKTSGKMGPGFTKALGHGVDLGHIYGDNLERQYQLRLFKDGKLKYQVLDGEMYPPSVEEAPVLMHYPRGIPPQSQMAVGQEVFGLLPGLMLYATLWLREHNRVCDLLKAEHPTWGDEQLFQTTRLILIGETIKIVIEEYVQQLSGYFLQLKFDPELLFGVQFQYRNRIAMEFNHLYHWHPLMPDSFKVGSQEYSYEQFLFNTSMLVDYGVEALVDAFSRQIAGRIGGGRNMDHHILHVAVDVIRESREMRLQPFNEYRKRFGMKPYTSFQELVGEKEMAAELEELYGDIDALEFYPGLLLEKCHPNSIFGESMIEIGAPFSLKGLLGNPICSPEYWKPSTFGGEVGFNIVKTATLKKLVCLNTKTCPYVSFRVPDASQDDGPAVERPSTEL

Structure (SMILES): COc1ccc(-c2cc(COC(=O)COc3cc(O)c4c(=O)cc(-c5ccccc5)oc4c3)nn2-c2ccc(C)cc2)cc1
- Activity [1]: 36.8%
- Activity [2]: 22.7%
- IC50 [3]: 194 µM
- IC50 [4]: 3.23 µM
- Activity [5]: 96.5%
- IC50 [6]: 47.5 µM
- Activity [7]: 17.96%
- Activity [8]: 9.32%
- Activity [9]: 1.18%
- Activity [10]: 3.1%
- Activity [11]: 9.58%
- Activity [12]: 13.3%
- Activity [13]: 73.2%
- Activity [14]: 13.65%
- IC50 [15]: 1.12 µM
- Activity [16]: 90.5%
- Activity [17]: 40.4%
- Activity [18]: 86.5%
- Activity [19]: 83.2%
- Activity [20]: 76.02%
- Activity [21]: 0.332%
- Activity [22]: 5.16%
- Activity [23]: 18.1%
- IC50 [24]: 6.41 µM
- Ratio IC50 [25]: 206
- Activity [26]: 8.28%
- Activity [27]: 18.61%
- Activity [28]: 93.4%
- Activity [29]: 12.6%
- Activity [30]: 7.07%
